The test system of data set [1] is Salmonella typhimurium. Kind of data set: Potentiation of erythromycin-induced antibacterial activity against Salmonella enterica subsp. enterica serovar Typhimurium BN10055 assessed as ratio of the erythromycin alone MIC to erythromycin MIC in presence of MIC/4 level of compound incubated for 18 hrs. Type of data set: functional. In a few lines:
(§1)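 Broth microdilution in MH broth, 10^5 CFU inoculum, two-fold antibiotic dilutions, with or without compound at MIC/4. MIC is the lowest concentration with no visible growth after 18 h at 37°C. Gain is antibiotic MIC alone divided by MIC with compound. MICs repeated in at least three independent experiments; up to 5% DMSO.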

The subject of data set [2] is Klebsiella aerogenes. Kind of data set: Potentiation of doxycycline-induced antibacterial activity against Enterobacter aerogenes Ea289 assessed as ratio of the doxycycline alone MIC to doxycycline MIC in presence of MIC/4 level of compound incubated for 18 hrs. The data set is classed as functional. The gist of the method: as §1
Data set [3] concerns Salmonella typhimurium. Briefly: Potentiation of nalidixic acid-induced antibacterial activity against Salmonella enterica subsp. enterica serovar Typhimurium BN10055 assessed as ratio of the nalidixic acid alone MIC to […] in presence of MIC/4 level of compound incubated for 18 hrs. Type of data set: functional. The gist of the method:
as §1

Data set [4] relates to Klebsiella aerogenes. Kind of data set: Potentiation of nalidixic acid-induced antibacterial activity against Enterobacter aerogenes Ea289 assessed as ratio of the nalidixic acid alone MIC to nalidixic acid MIC in presence of MIC/4 level of compound incubated for 18 hrs.
Data set [5] is described as follows: Toxicity in CHO cells assessed as reduction in cell viability incubated for 24 hrs by WST1 assay. The data set is classed as cell-based. Particulars: Chinese hamster (Cricetulus griseus). The gist of the method:
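CHO-K1 cells in McCoy's 5A with 10% FCS, exposed in triplicate to 30–1200 μM compound for 24 h at 37°C. After PBS washes, 30 min in medium with 10% WST-1; absorbance at 450 nm. IC50 is the concentration giving 50% loss of viable cells.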

For data set [6], the system named is Salmonella typhimurium. Kind of data set: Potentiation of doxycycline-induced antibacterial activity against Salmonella enterica subsp. enterica serovar Typhimurium BN10055 assessed as ratio of the doxycycline alone MIC to doxycycline MIC in presence of MIC/4 level of compound incubated for 18 hrs. Type of data set: functional. In a few lines:
as §1

In data set [7] the test system is Klebsiella aerogenes. Kind of data set: Potentiation of chloramphenicol-induced antibacterial activity against Enterobacter aerogenes Ea289 assessed as ratio of the chloramphenicol alone MIC to […] in presence of MIC/4 level of compound incubated for 18 hrs. The data set is classed as functional. In a few lines: as §1
Data set [8] concerns Salmonella typhimurium. Briefly: Potentiation of chloramphenicol-induced antibacterial activity against Salmonella enterica subsp. enterica serovar Typhimurium BN10055 assessed as ratio of the chloramphenicol alone MIC to […] in presence of MIC/4 level of compound incubated for 18 hrs. The data set is classed as functional. The gist of the method:
as §1

Data set [9] has as its system Klebsiella aerogenes. Kind of data set: Potentiation of erythromycin-induced antibacterial activity against Enterobacter aerogenes Ea289 assessed as ratio of the erythromycin alone MIC to erythromycin MIC in presence of MIC/4 level of compound incubated for 18 hrs.
The test system of data set [10] is Klebsiella aerogenes. Kind of data set: Potentiation of chloramphenicol-induced antibacterial activity against Enterobacter aerogenes Ea289 assessed as efficiency index by measuring sum of gain factor for each test compound reported for chloramphenicol/nalidixic acid/doxycycline/erythromycin and divided by concentration of test compound. Type of data set: functional. Particulars: pooled result: one value given for 2 cell lines, strains, targets or settings. The gist of the method:
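Gain factors (antibiotic MIC alone / MIC with compound at MIC/4; broth dilution, 18 h, 37°C) for erythromycin, doxycycline, nalidixic acid and chloramphenicol are summed, then divided by the compound concentration used in the assay.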

Data set [11] can be described thus: Toxicity index, ratio of IC50 for toxicity in CHO cells to concentration of test compound causing at least 8 times decrease of MIC of almost 3 antibiotics (chloramphenicol/nalidixic acid/doxycycline/erythromycin ) against Enterobacter aerogenes Ea289. Particulars: hamster, pooled result: one value given for 2 cell lines, strains, targets or settings. Type of data set: cell-based.

SMILES strings stand for the structures.

The IC50 is the concentration that inhibits the measured activity by half. For `CC(C)=CCC/C(C)=C\CCC(C)=CCNCCN`, the Ratio is 32 in data set [1]; 8 in data set [2]; 64 in [3]; 8 in data set [4]; 32 in data set [6]; 4 in data set [7]. Also, the Ratio is reported as 8 in data set [8] and 128 in data set [9]. Moreover, the IC50 at 24 h in data set [5] turned out to be 32.3 µM.

For `CC(C)=CCC/C(C)=C\CCC(C)=CCNCCCCCN`, the Ratio in data set [1] worked out at 2; in [2], 64; in [3], 16; in data set [4], 8; in [6], 16; in [7] it was 16. In addition, the results for the Ratio in data set [8] and in data set [9] were 8 and 32, respectively. For the same molecule, in data set [5], the IC50 at 24 h is 38.4 µM.

For the molecule `CC(C)=CCCC(C)=CCNCCCN(C)CCCN`, the Ratio in data set [2] came to 16; in data set [3], 32; in data set [4] it was 8; in data set [6], 16; in data set [7], 16; in data set [8], 16. Also, the Ratio in [9] was 32. Further, the IC50 at 24 h in [5] is over 150 µM. In data set [10], the Activity_index was 0.01. In addition, the selectivity ratio in data set [11] is 0.06.

With `CCN(CC)CCCNCCCNCC=C(C)CCC=C(C)C`, the Ratio in data set [1] was found to be 8; in data set [2] it was 32; in data set [3], 64; in [4], 8; in [6] it was 32; in data set [7], 16. The values for the Ratio in data set [8] and in data set [9] were 16 and 32, respectively. Besides, the IC50 at 24 h in data set [5] stood at 30.9 µM. Moreover, in data set [10], the Activity_index amounted to 1.66. Moreover, in data set [11], the selectivity ratio amounted to 1.98.

Consider `CC(C)=CCC/C(C)=C\CCC(C)=CCNCCCN1CCN(CCCN)CC1`, for which the Ratio was 4 in data set [1]; 128 in [2]; 64 in [3]; 32 in [4]; 32 in data set [6]; 8 in [7]. The Ratio was 8 in data set [8] and 128 in [9]. In addition, in data set [5], the IC50 at 24 h amounted to 33.8 µM.

With `CC(C)=CCC/C(C)=C\CCC(C)=CCNCCCN(C)CCCN`, the Ratio in data set [1] was 8; in data set [2], 64; in data set [3], 128; in data set [4], 32; in data set [6], 64; in [7] it was 8. In addition, the Ratio in data set [8] came out at 16; in data set [9] it was 128. The half-maximal inhibitory concentration (IC50) at 24 h in [5] was 10.5 µM. Further, the Activity_index in [10] came out at 7.17. Also, in data set [11], the selectivity ratio was 1.34.

For `CC(C)=CCC/C(C)=C\CCC(C)=CCNCCNCCNCCNCCN`, the Ratio in data set [1] was 1; in data set [2] it was 32; in data set [3], 16; in [4], 16; in data set [6], 4; in [7], 8. For the same molecule, the Ratio in data set [8] and in data set [9] was 8 each time. The IC50 at 24 h in data set [5] amounted to 43.5 µM. In addition, the Activity_index in data set [10] is recorded as 1.49. Besides, the selectivity ratio in data set [11] came to 5.37.

`CC(C)=CCCC(C)=CCNCCN`: the Ratio was 1 in data set [1]; 32 in data set [2]; 16 in data set [3]; 4 in [4]; 16 in data set [6]; 4 in data set [7]. Besides, the Ratio is reported as 8 in data set [8] and 4 in data set [9]. Further, the half-maximal inhibitory concentration (IC50) at 24 h in data set [5] was 36.2 µM.

For the molecule `CC(C)=CCC/C(C)=C\CCC(C)=CCNCCCN`, the Ratio in [1] worked out at 64; in data set [2], 64; in data set [3], 128; in data set [4], 16; in data set [6], 32; in data set [7], 16. Besides, the Ratio worked out at 32 in data set [8] and 256 in data set [9]. Further, the half-inhibitory concentration (IC50) at 24 h in [5] was 32.1 µM.

Take `CC(C)=CCC/C(C)=C\CCC(C)=CCNCCCNCCCCNCCCN`: the Ratio in [2] was 16; in data set [3], 64; in data set [4] it was 32; in data set [6] it was 8; in data set [7], 16; in data set [8], 32. In data set [9], the Ratio is given as 8. For the same molecule, the concentration for half-maximal inhibition (IC50) at 24 h in data set [5] is 143 µM. In addition, the Activity_index in data set [10] was found to be 1.61. In data set [11], the selectivity ratio stood at 9.15.

On to `CC(C)=CCCC(C)=CCNCCCN1CCOCC1`, for which the Ratio turned out to be 1 in data set [1]; 2 in [2]; 1 in [3]; 1 in [4]; 2 in [6]; 1 in data set [7]. Moreover, the Ratio in data set [8] was found to be 2; in data set [9], 1. The IC50 at 24 h in data set [5] is over 150 µM.

`CC(C)=CCCC(C)=CCNCCCN1CCCC1`: the Ratio in data set [1] is 1; in [2] it was 2; in data set [3], 4; in [4], 2; in [6] it was 2; in data set [7] it was 1. The Ratio in data set [8] was found to be 2; in data set [9] it was 1. In addition, in [5], the concentration for half-maximal inhibition (IC50) at 24 h was over 150 µM.

Turning to `CC(C)=CCCC(C)=CCNCCCN1CCCC1=O`, the Ratio in data set [1] was 1; in data set [2], 2; in data set [3], 1; in [4] it was 1; in data set [6], 1; in data set [7] it was 1. Further, the Ratio is 1 in data set [8] and 2 in data set [9]. The IC50 at 24 h in data set [5] is over 150 µM.

As for `CC(C)=CCC/C(C)=C\CCC(C)=CCNCCCOCCCCOCCCN`, the Ratio in data set [1] turned out to be 4; in [2] it was 8; in [3] it was 16; in data set [4], 2; in data set [6], 8; in [7], 4. The Ratio worked out at 4 in data set [8] and 2 in data set [9]. In [5], the IC50 at 24 h is over 150 µM.

`CC(C)=CCCC(C)=CCNCCCN`: the Ratio in data set [2] was found to be 16; in data set [3], 32; in data set [4] it was 8; in [6] it was 16; in [7] it was 8; in [8] it was 8. The Ratio in data set [9] is listed as 32. Moreover, the IC50 at 24 h in [5] is over 150 µM.

Regarding `CC(C)=CCC/C(C)=C\CCC(C)=CCNCCCN1CCOCC1`, the Ratio amounted to 4 in data set [1]; 32 in data set [2]; 32 in data set [3]; 8 in data set [4]; 16 in data set [6]; 8 in data set [7]. Also, the values for the Ratio in [8] and in data set [9] were 8 and 16, respectively. Further, the half-maximal inhibitory concentration (IC50) at 24 h in [5] was 57.6 µM.

Consider `CC(C)=CCC/C(C)=C\CCC(C)=CCNCCCCN`, for which the Ratio in data set [1] came out at 4; in data set [2], 64; in [3], 64; in [4] it was 16; in data set [6] it was 16; in data set [7] it was 16. Further, the Ratio in data set [8] was determined as 8; in data set [9] it was 256. Besides, the IC50 at 24 h in [5] amounted to 18.1 µM.

As for `CC(C)=CCC/C(C)=C\CCC(C)=CCNCCCN1CCCC1`, the Ratio worked out at 16 in data set [1]; 32 in data set [2]; 128 in data set [3]; 16 in data set [4]; 32 in data set [6]; 16 in [7]. The values for the Ratio in [8] and in [9] were 16 and 64, respectively. For the same molecule, the half-maximal inhibitory concentration (IC50) at 24 h in data set [5] was 85.3 µM.

The record behind these values is ChEMBL document CHEMBL4622992, “New Polyaminoisoprenyl Antibiotics Enhancers against Two Multidrug-Resistant Gram-Negative Bacteria from Enterobacter and Salmonella Species” (J Med Chem, 2020).
